Cytotoxicity data for 96 molecules are collected here from ChEMBL document CHEMBL4513216, “Probing the Open Global Health Chemical Diversity Library for Multistage-Active Starting Points for Next-Generation Antimalarials” (ACS Infect Dis, 2020).

SMILES strings stand for the structures.

The data set in a line: Toxicity liver stage against HepG2, at 10uM. Type of data set: cell-based. Details: test concentration 10 uM, cell line HepG2-A16-CD81EGFP. Particulars: human, HepG2-A16-CD81EGFP cells; read-out: INHIBITION
A digest of the protocol:
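Uninfected HepG2-A16-CD81EGFP cells, 3 × 10^3 per well, 1536-well, plated on prespotted compound at 10 μM final, parasite-free screening media added to match infected plates; puromycin 10 μM positive, DMSO 0.5% negative; run in parallel with 48 h PbLuc assay at 37 °C, 5% CO2; viability by CellTiter-Glo luminescence, normalized to controls.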
Take `COc1ccc(CN2CCC[C@H]2c2nc(-c3cncnc3N)no2)cc1`: the cytotoxicity at 10 µM was -57%. On to `CCOC(=O)[C@H]1[C@@H](O)C(=O)N(C)C12CCN(S(=O)(=O)CC)CC2`, for which the cytotoxicity at 10 µM was -6.06%. Turning to `CC(C)Cc1nc(OCC#N)c(C#N)c2c1CCC2`, the cytotoxicity at 10 µM was -1.63%. Under `CC(C)C[C@H](NC(=O)NC1CCS(=O)(=O)C1)C(=O)NCc1cccnc1` (stereo partly specified) stands 0.948%. In the case of `COc1ccc(NC(=O)Nc2cnc(N3CCN(C)CC3)nc2)cc1Cl`, the cytotoxicity at 10 µM is -19.8%. `COCCCN1CC2(CCCCN2C(=O)C2CCCCC2)CC1=O` (stereo unspecified): the cytotoxicity at 10 µM amounted to 12.2%. Turning to `c1cnc(N2CC[C@@H]3[C@@H]2CCN3Cc2cccs2)nc1`, the cytotoxicity at 10 µM came to 3.91%. As to `CNC(=O)N1CCC2(CC1)C(=O)N(C)c1c(F)cccc12`, the cytotoxicity at 10 µM was -5.86%. As to `CCN1C(=O)CC[C@@H]2[C@H]1CCN2C(=O)Cc1cccc(OC)c1`, the cytotoxicity at 10 µM worked out at 0.657%. Under `COCC(=O)N1CCC(c2nc3ccc(N4CCOCC4)cn3n2)CC1` stands 12%; under `CS(=O)(=O)N1C[C@@H]2COC[C@H](C(=O)Nc3cnccn3)[C@@H]2C1`, 14.6%. For `COc1ccc(C(=O)COc2coc(CN3CCCCC3)cc2=O)cc1`, the cytotoxicity at 10 µM amounted to 5.12%. Consider `O=C(O)CNC(=O)Cc1csc(-c2cccc(Cl)c2)n1`, for which the cytotoxicity at 10 µM was found to be 4.32%. Regarding `CCOC(=O)N1CCN(c2nc(NC)c3ccccc3n2)CC1`, the cytotoxicity at 10 µM was -9.75%. Under `CCCNC(=O)c1cc(C(C)C)nc(N2CCCCC2)n1` stands 15.8%; under `CN1CCCC(c2cccc(-c3cccc(C(F)(F)F)c3)n2)C1` (stereo unspecified), -6.47%; under `Cc1nc(CC(=O)N2CCCCC2c2ccn3ccnc3n2)cs1` (stereo unspecified), -13.4%. With `CC1(C(=O)NCc2ccsc2)CCOCC1` the figure was 5.73%. On to `O=C(NCc1nnc2n1C(C(=O)NC1CC1)CC2)c1ccc(Cl)cc1Cl` (stereo unspecified), for which the cytotoxicity at 10 µM came to 5.06%. Under `CCC(=O)Nc1ccc(N2CCC(OC)CC2)c(C(F)(F)F)c1` stands 5.72%. Under `Cc1cc(NC(=O)c2ccc(N3CCOCC3)cc2)[nH]n1` stands -28.5%; under `Cc1ccc(C(=O)NCCS(=O)(=O)Cc2ccccc2)c(=O)[nH]1`, -5.96%.

On to `Cc1ccc(C)c(CS(=O)(=O)Cc2ccn(C)c(=O)c2)c1`, for which the cytotoxicity at 10 µM was 13.8%. Consider `O=S(=O)(NCCCn1cncn1)c1ccc2c(c1)CCO2`, for which the cytotoxicity at 10 µM is -10.2%. Under `O=C(NCc1ccc(-n2cncn2)nc1)c1cc(Cl)ccn1` stands 2.8%; under `Cc1ccc(F)c2c1CCCN2CC(=O)NC1CCS(=O)(=O)C1` (stereo unspecified), -11.9%; under `Cn1ccnc1CN1CCN(Cc2cc(-c3ccccc3)no2)CC1`, -15.5%. Under `Cc1cccc(C(=O)N2CCSCC2)c1NC(=O)c1cccnc1` stands -2.83%; under `Cc1cnc(CNC(=O)NC2CCCN(c3ccccc3F)C2)s1` (stereo unspecified), 16.4%. As to `Cc1ccc(C(=O)NCCS(=O)(=O)N2CCSCC2)o1`, the cytotoxicity at 10 µM was found to be 6.13%.

Take `COc1ccc(CN(C(=O)C(C)SC)c2cnn(C)c2)c(OC)c1` (stereo unspecified): the cytotoxicity at 10 µM was -3.88%. `Cc1nnc2n1CCN(CC(=O)NC(C)c1ccc3ccccc3c1)C2` (stereo unspecified): the cytotoxicity at 10 µM was -7.91%. Turning to `CC(C)Cc1noc(CNc2cccc(-c3nnnn3C)c2)n1`, the cytotoxicity at 10 µM is 4.6%. In the case of `COc1cc(CN2CCC(NC(=O)c3cccn3C)C2)cc(OC)c1` (stereo unspecified), the cytotoxicity at 10 µM was -12.6%. Under `N#Cc1c(F)cccc1Nc1cnn(CC(O)CN2CCOCC2)c1` (stereo unspecified) stands -1.47%; under `O=C(NCC1CCN(CCc2ccccc2)C1)c1c(F)cccc1F` (stereo unspecified), 16.6%. With `COc1cc(NC(=O)NCCO)ccc1N1CCOC1=O` the figure was -0.803%; with `CNC(=O)CC1CCN(C(=O)NCc2cn3c(C)cccc3n2)CC1`, 3.88%. Turning to `Cc1nsc(N2CCCN(C(=O)NCc3cc(C)on3)CC2)n1`, the cytotoxicity at 10 µM was -1.63%.

Consider `Cc1csc(CNC(=O)NC(C)c2ccc3c(c2)OCCO3)n1` (stereo unspecified), for which the cytotoxicity at 10 µM was -5.72%. With `CC(CC#N)N(C)Cc1ccc(F)cc1C#N` (stereo unspecified) the figure was -6.69%.

For the molecule `CC(C)CCS(=O)(=O)N1CCCC(c2nncn2C(C)C)C1` (stereo unspecified), the cytotoxicity at 10 µM amounted to 5.04%. With `CCn1c(CN(C)Cc2csc(C)n2)nc2cc(F)ccc21` the figure was -47%; with `N#Cc1ccc(NC(=O)N2CCCCC2CN2CCCC2=O)cc1` (stereo unspecified), 4.65%. For the molecule `O=C(CCc1cscn1)N1CCC(C(=O)O)(c2ccccc2)CC1`, the cytotoxicity at 10 µM was -5.36%. Under `CNC(=O)CN(C)C(=O)c1cc2ccccc2cc1OC` stands 17.1%; under `COCCN(Cc1cccc(O)c1)CC1CC1`, 12.7%; under `Cn1c(=O)ccn(CC(=O)N2CCCC(n3cccn3)C2)c1=O` (stereo unspecified), -8.92%.

Regarding `Fc1ccc(C2CN(CCc3ccncc3)CCO2)cc1` (stereo unspecified), the cytotoxicity at 10 µM was determined as 11%. With `CC1CN(CCc2ccncc2)CCO1` (stereo unspecified), the cytotoxicity at 10 µM is -1.99%. Under `Cc1ccc(CNCc2nnc3n2CC(C(F)(F)F)CC3)cc1` (stereo unspecified) stands 6.84%; under `CCOCC(=O)NC1(c2cccc(Br)c2)CC1`, -11.3%; under `CC1=N[C@@]2(CC[C@@H]3CN(S(C)(=O)=O)C[C@@H]32)C(=O)N1CC(C)C`, -71.3%. With `O=C1CC(c2ccccc2)C2(CCN(C(=O)c3cnccn3)CC2)N1` (stereo unspecified), the cytotoxicity at 10 µM is -75.1%. With `c1ccc(-c2nnn3c2COC(CNCC2CCOCC2)C3)cc1` (stereo unspecified) the figure was 11%; with `Fc1ccccc1CC1CCN(Cc2ccccn2)CC1`, 2.25%. With `CN(CCN1CCCC1)c1nccc(N2CCN[C@H]3CS(=O)(=O)C[C@H]32)n1` the figure was -8.93%; with `COCCN1CCCC2(CCN(c3cccc(C(F)(F)F)n3)C2)C1=O` (stereo unspecified), 3.84%; with `Cn1ccnc1CN1CCC(Cn2cc(-c3ccccc3)nn2)CC1`, 0.959%.

`CC(C)CC(C)NC1CCN(c2ccc(-c3cscn3)cc2)CC1` (stereo unspecified): the cytotoxicity at 10 µM was -50.6%. Turning to `CCCOC(=O)NCCC1CN(c2cnn(C)c(=O)c2)CCO1` (stereo unspecified), the cytotoxicity at 10 µM is 5.31%. Under `O=C(CN1CCNC1=O)N1CCc2nnc(-c3ccccc3)n2CC1` stands -46.1%.

Regarding `COCc1cc(CNC(=O)c2c(C)c(C)cc(C)c2C)n[nH]1`, the cytotoxicity at 10 µM is -6.65%. Under `CN1CCN(C)C2(CCN(Cc3ccc(C4CCCO4)s3)CC2)C1` (stereo unspecified) stands -11.7%. Under `Cc1cc(C)c2nc(C)cc(C(=O)NC(C)c3nnn[nH]3)c2c1` (stereo unspecified) stands 7.24%; under `CCc1nc(CN(C)C(=O)c2cc(CN(CC)CC)c(CC)o2)no1`, 0.9%. Under `CC(=O)N[C@@H]1CN(C(=O)c2ccc[nH]2)C[C@H]1c1ccc(C)o1` stands 5.16%; under `COCCN(Cc1cnn(C)c1)c1nc2c(s1)c(C)nn2C`, -42.4%. On to `CN(Cc1ccc(-n2cccn2)cc1)c1nc(N)nc2c1CCNCC2`, for which the cytotoxicity at 10 µM came out at 6.99%. As to `CC(=O)Nc1ccc(Oc2ccc(CN3CCCC3)cc2F)cc1`, the cytotoxicity at 10 µM came to 0.9%.

With `O=C(Nc1ccc2c(c1)OCO2)N1CCCC1c1ccco1` (stereo unspecified), the cytotoxicity at 10 µM is -2.11%.

Take `Cc1cccnc1CN1CCN(C(=O)c2ccn(C(C)(C)C)c2)CC1`: the cytotoxicity at 10 µM came out at 11%. `Cc1ccnc(CC(C)N(C)c2cc(CCN)nc(C)n2)c1` (stereo unspecified): the cytotoxicity at 10 µM was -48%. For the molecule `Cn1c(Cn2cccn2)nnc1C1CCCN(c2ccncc2)C1` (stereo unspecified), the cytotoxicity at 10 µM was -14.2%.

For `COCCN1CCCC(O)(CN2CCN(c3ncccc3C)CC2)C1=O` (stereo unspecified), the cytotoxicity at 10 µM is -10.3%. Under `CC(C)c1nccn1CCCNC(=O)c1ccc(N(C)C)nc1` stands 15.7%. Under `Cc1scc(C(=O)N2CCC3(CCCN(C)C3=O)C2)c1-c1ccccc1` (stereo unspecified) stands -6.05%; under `O=C(c1cc(=O)[nH]c(=O)[nH]1)N1CCCCC1c1nc2cc(F)ccc2[nH]1` (stereo unspecified), -9.64%. Under `CN1CCCC(Cc2cncc(Br)c2)CC1` (stereo unspecified) stands -5.95%. Regarding `COC(=O)c1cccn1C1CCN(Cc2cccc(C(N)=O)c2)CC1`, the cytotoxicity at 10 µM is -4.7%. With `CC(C)c1nc(C2CCCN(C(=O)c3ccc4c(c3)OCO4)C2)no1` (stereo unspecified) the figure was -14.1%; with `Cc1cnn(CC2CN(Cc3nc4cccnc4[nH]3)CCO2)c1` (stereo unspecified), -1.04%; with `Cc1cc(NC(=O)CN2CCn3c(C)nnc3C2)no1`, -3.82%. Under `Cc1cccc(CS(=O)(=O)CC(=O)NCCCOC(C)C)c1` stands -5.15%. With `Cc1noc(C2CCN(C(=O)CCNS(C)(=O)=O)CC2)n1` the figure was -21%. Consider `CN(Cc1ccnc2ccccc12)C1CCS(=O)(=O)C1` (stereo unspecified), for which the cytotoxicity at 10 µM came to 4.36%. As for `O=C(NC1CC1)N1CCc2ccc(=O)n(Cc3cccnc3)c2CC1`, the cytotoxicity at 10 µM was determined as 0.995%. In the case of `CN1Cc2c(C(=O)Nc3cccnc3)ncn2-c2ccccc2S1(=O)=O`, the cytotoxicity at 10 µM is -4%. Under `COCCC(=O)N1CCC2(CCN(Cc3cccc(F)c3)CC2)CC1` stands -75%; under `O=C(c1ccccn1)N1C[C@H]2CCC[C@@]2(COCC2CCOCC2)C1`, -76.3%; under `CO[C@@H]1CCN(Cc2ccoc2)[C@@H]2CN(Cc3ccco3)C[C@@H]21`, 8.1%. Take `CC(C)CN1CCN(C)C2(CCN(c3nccs3)CC2)C1=O`: the cytotoxicity at 10 µM is -5.4%. Turning to `Cc1ccc(CN2CCc3ncc(CNC(=O)C4CCC4)n3CC2)o1`, the cytotoxicity at 10 µM stood at 8.71%.

As for `Cn1ccnc1CN1CCC2(CC(=O)N(c3ccccn3)C2)C1` (stereo unspecified), the cytotoxicity at 10 µM is -74.6%. Consider `Cc1ccc(N2CCO[C@H]3CN(Cc4ccc(F)cc4)C[C@H]32)nn1`, for which the cytotoxicity at 10 µM was -88.6%. For the molecule `Cc1cccc(CN2CC3(CCN(Cc4ccoc4)CC3)OCC2=O)n1`, the cytotoxicity at 10 µM is -3.18%.
